Assay [1] deals with T1, 5-hydroxytryptamine receptor 2A (Homo sapiens, UniProt P28223). In words: Agonist activity at human 5HT2A receptor expressed in HEK293 cells at 10 uM assessed as calcium flux by FLIPR assay relative to serotonin. The assay is classed as functional, cell-based. (In general: Calcium assays in cells follow changes in intracellular calcium, usually with a dye or a luminescent sensor.)

The target in assay [2] is T2, 5-hydroxytryptamine receptor 2C (Homo sapiens) (UniProt P28335).
T2 sequence (whole entry): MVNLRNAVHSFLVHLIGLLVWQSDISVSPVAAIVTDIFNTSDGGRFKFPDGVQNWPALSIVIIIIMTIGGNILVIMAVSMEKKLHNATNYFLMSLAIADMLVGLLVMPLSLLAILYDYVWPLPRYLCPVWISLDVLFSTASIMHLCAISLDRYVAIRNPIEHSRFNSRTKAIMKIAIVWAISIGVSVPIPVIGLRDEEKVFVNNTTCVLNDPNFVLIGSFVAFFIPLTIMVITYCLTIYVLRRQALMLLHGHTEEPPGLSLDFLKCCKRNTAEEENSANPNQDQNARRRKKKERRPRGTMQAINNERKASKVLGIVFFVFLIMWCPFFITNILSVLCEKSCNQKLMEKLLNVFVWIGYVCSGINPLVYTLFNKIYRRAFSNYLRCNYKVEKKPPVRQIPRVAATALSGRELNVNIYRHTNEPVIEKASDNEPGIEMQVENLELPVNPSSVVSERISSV
In words: (§1) Agonist activity at human 5HT2C receptor expressed in HEK293 cells assessed as calcium flux by FLIPR assay. The assay is classed as functional, cell-based.

The target in assay [3] is T2, 5-hydroxytryptamine receptor 2C (Homo sapiens). The experiment in a line: Agonist activity at human 5HT2C receptor expressed in HEK293 cells at 10 uM assessed as calcium flux by FLIPR assay relative to serotonin. The assay is classed as functional, cell-based.
Assay [4] deals with T3, 5-hydroxytryptamine receptor 2B (Homo sapiens, UniProt P41595). The experiment in a line: Agonist activity at human 5HT2B receptor expressed in HEK293 cells assessed as calcium flux by FLIPR assay. The assay is classed as functional, cell-based.
The target in assay [5] is T3, 5-hydroxytryptamine receptor 2B. In words: Agonist activity at human 5HT2B receptor expressed in HEK293 cells at 10 uM assessed as calcium flux by FLIPR assay relative to serotonin. Format: functional, cell-based.
Assay [6] deals with T1, 5-hydroxytryptamine receptor 2A. In words: Agonist activity at human 5HT2A receptor expressed in HEK293 cells assessed as calcium flux by FLIPR assay. Format: functional, cell-based.
Assay [7] concerns Mus musculus. The experiment in a line: Antidepressant activity in C57BL/6J mouse assessed as decrease in immobility time at 10 mg/kg, ip administered 30 mins prior to testing measured every 1 min for 6 mins by forced swim test relative to control. Format: functional. The method in brief: (§2)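 Male C57BL/6J mice, 9 weeks old, housed 4 per cage on a 12 h light-dark cycle. Compound given ip in 10% DMSO in saline 30 min before testing. Each mouse was placed alone in a glass cylinder holding 12 cm of water at 23 ± 1 °C. Immobility (floating posture) was scored every 1 min over a 6 min trial and compared with vehicle.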

A short description of assay [8]: Selectivity ratio of Ki for human 5HT2B receptor to Ki for 5HT2C receptor.
In assay [9] the target is T1, 5-hydroxytryptamine receptor 2A. The experiment in a line: Displacement of [3H]ketanserin from human 5HT2A receptor. On the technique in general: In a radioligand displacement assay an active substance lowers the binding of a labelled ligand.
For assay [10], the target named is Sodium-dependent serotonin transporter (Homo sapiens, UniProt P31645). In words: Displacement of [3H]citalopram from SERT.
Assay [11] addresses T4, 5-hydroxytryptamine receptor 2C (Homo sapiens, UniProt P28335).
T4 sequence (P28335 whole entry): T2 sequence (whole entry)
The description is as §1. The assay is classed as functional, cell-based.

The target in assay [12] is Sodium-dependent dopamine transporter (Homo sapiens, UniProt Q01959). In words: Displacement of [3H]WIN-35428 from DAT.
The nature of assay [13]: Selectivity ratio of Ki for human 5HT2A receptor to Ki for 5HT2C receptor.
Assay [14] concerns the target T3, 5-hydroxytryptamine receptor 2B. In words: Displacement of [3H]LSD from human 5HT2B receptor.
For assay [15], the target named is Sodium-dependent noradrenaline transporter (Homo sapiens, UniProt P23975). The experiment in a line: Displacement of [3H]nisoxetine from NET.
The target of assay [16] is T4, 5-hydroxytryptamine receptor 2C. The experiment in a line: Displacement of [3H]mesulergine from 5HT2C receptor.
Assay [17] is filed under the species Homo sapiens. In words: Selectivity ratio of EC50 for human 5HT2B receptor to EC50 for human 5HT2C receptor.
Assay [18] has as its target Serotonin 2 receptors; 5-HT2a & 5-HT2c (Homo sapiens) (UniProt P28223+P28335). The experiment in a line: Selectivity ratio of EC50 for human 5HT2A receptor to EC50 for human 5HT2C receptor.
Assay [19] concerns Mus musculus. In words: Antidepressant activity in C57BL/6J mouse assessed as decrease in immobility time at 30 mg/kg, ip administered 30 mins prior to testing measured every 1 min for 6 mins by forced swim test relative to control. The assay is classed as functional. Details: scale not given: the % may be the effect or the level left. Conditions: route intraperitoneal. The method in brief: as §2

Assay [20] relates to Mus musculus. In words: Antidepressant activity in C57BL/6J mouse assessed as decrease in immobility time at 60 mg/kg, ip administered 30 mins prior to testing measured every 1 min for 6 mins by forced swim test relative to control. Format: functional. The arrangement: scale not given: the % may be the effect or the level left. Conditions: route intraperitoneal. The method in brief:
as §2

Activity calls are given as the source filed them. No cut-off for these calls is given here.

T1 sequence (P28223 whole entry): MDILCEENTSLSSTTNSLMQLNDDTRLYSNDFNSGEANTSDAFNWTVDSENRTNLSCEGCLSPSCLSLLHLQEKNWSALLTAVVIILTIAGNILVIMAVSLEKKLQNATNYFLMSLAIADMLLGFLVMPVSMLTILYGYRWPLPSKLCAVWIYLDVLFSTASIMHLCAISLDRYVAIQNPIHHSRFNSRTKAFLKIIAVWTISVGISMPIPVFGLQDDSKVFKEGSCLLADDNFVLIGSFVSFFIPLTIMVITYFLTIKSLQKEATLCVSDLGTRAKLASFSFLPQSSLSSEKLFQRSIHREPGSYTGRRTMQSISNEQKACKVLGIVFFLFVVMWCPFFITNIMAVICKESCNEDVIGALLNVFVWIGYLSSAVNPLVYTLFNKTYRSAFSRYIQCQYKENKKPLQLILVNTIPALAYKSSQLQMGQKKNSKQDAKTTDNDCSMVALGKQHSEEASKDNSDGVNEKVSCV
Chain of Serotonin 2 receptors; 5-HT2a & 5-HT2c (Homo sapiens) (P28223 whole entry, looked up, one chain of several): as the sequence (P28223 whole entry) above
Chain of Sodium-dependent dopamine transporter (Q01959 whole entry): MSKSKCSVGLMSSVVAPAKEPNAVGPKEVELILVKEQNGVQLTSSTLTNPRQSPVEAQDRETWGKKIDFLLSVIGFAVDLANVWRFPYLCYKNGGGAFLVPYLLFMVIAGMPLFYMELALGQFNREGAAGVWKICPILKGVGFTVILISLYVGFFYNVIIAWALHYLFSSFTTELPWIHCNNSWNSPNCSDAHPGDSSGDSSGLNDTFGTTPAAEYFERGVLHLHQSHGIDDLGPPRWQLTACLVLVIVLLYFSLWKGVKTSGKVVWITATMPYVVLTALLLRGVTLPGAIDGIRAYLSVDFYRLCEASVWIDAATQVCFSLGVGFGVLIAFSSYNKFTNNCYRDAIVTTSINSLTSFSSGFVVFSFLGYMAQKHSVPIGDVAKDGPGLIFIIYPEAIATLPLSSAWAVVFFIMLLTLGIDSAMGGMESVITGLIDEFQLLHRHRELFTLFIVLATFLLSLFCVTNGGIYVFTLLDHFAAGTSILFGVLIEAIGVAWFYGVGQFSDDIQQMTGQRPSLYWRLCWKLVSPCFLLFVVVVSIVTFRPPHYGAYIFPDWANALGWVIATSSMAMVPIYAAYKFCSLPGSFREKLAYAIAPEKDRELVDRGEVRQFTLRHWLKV
Chain of Sodium-dependent noradrenaline transporter (P23975 whole entry): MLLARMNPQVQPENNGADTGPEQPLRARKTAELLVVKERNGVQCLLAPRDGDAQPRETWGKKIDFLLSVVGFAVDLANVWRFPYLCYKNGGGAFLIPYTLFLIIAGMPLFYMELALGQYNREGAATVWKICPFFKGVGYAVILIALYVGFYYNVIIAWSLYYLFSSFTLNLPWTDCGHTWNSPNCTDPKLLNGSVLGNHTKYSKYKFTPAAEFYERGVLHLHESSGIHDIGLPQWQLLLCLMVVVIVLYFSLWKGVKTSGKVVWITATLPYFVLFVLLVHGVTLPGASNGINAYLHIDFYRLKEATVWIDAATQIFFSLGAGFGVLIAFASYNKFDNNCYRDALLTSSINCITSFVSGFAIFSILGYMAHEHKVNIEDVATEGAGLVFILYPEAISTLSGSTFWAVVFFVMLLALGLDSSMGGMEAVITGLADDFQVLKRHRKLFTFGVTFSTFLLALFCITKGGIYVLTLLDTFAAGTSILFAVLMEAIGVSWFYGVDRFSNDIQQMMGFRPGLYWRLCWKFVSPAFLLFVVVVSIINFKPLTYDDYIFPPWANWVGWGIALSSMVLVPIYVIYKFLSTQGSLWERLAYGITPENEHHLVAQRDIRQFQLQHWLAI
T3 sequence (P41595 whole entry): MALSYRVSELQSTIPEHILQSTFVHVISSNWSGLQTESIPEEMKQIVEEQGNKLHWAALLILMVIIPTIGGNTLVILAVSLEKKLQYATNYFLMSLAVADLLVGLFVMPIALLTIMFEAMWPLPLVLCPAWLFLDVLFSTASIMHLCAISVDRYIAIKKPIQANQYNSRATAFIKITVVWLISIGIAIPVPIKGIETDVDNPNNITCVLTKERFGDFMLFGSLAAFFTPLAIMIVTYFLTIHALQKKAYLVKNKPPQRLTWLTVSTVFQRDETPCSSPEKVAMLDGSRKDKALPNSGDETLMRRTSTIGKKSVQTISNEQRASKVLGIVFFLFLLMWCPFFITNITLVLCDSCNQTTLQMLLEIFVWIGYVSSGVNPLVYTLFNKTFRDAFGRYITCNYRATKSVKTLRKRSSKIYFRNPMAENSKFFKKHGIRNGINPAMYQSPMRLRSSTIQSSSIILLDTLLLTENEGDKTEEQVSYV
Chain of Sodium-dependent serotonin transporter (P31645 whole entry): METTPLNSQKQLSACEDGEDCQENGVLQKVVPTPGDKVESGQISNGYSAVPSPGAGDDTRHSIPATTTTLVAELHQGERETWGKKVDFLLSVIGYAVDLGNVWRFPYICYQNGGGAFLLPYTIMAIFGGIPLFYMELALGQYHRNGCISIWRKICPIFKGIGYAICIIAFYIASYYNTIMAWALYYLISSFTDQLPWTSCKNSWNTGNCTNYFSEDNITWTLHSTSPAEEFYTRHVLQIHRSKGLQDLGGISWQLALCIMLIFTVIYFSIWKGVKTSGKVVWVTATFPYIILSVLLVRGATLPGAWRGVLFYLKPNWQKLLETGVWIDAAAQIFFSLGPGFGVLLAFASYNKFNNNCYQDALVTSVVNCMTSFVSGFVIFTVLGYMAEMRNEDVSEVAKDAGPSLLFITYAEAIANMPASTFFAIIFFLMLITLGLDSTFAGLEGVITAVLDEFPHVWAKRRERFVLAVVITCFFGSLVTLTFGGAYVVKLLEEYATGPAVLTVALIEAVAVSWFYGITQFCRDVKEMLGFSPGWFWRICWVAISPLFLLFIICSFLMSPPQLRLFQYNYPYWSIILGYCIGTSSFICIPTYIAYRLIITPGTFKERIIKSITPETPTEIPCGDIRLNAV

As for `CN[C@H]1C[C@@H]1c1ccccc1` (racemic), the Emax in assay [1] was below 12%; in [3], below 12%; in assay [5], 6%. The outcome in [2], in [4] and in [6] was inactive.
For `CN[C@H]1CC[C@@H](c2ccc(Cl)c(Cl)c2)c2ccccc21`, the outcome in [7] was Active.
With `NC[C@H]1C[C@@H]1c1ccccc1Br`, the results for the Emax in [1], in [3] and in assay [5] were 76%, 116% and 102%, respectively. The values for the Ratio Ki in [8] and in assay [13] were 0.24 and 3.7, respectively. Besides, the inhibition constant (Ki) was determined as 0.246 µM in [9]; 3.82 µM in assay [10]; 2.11 µM in assay [12]; 0.016 µM in [14]; 3.4 µM in assay [15]; 0.066 µM in [16]. Moreover, the EC50 in assay [11] worked out at 0.00078 µM; in assay [4], 0.013 µM; in assay [6] it was 0.067 µM. Moreover, the Ratio EC50 in [17] worked out at 17; in assay [18], 86.
Take `CN(C)[C@H]1C[C@@H]1c1ccccc1` (racemic): the figures for the Emax in assay [1], in assay [3] and in [5] were below 12%, below 12% and -2%, respectively. Moreover, the result in assay [2], in assay [4] and in [6] was inactive.
`Cc1cccc([C@H]2C[C@@H]2CN)c1.Cl` (relative stereo): the Emax in assay [1] was 86%; in assay [3], 95%; in assay [5], 93%. Moreover, the Ratio Ki in assay [8] worked out at 0.32; in assay [13] it was 6.9. Also, the Activity in assay [19] is on record as 38%; in assay [20], 38%; in assay [7] (route intraperitoneal) it was 28%. Moreover, the Ratio EC50 in assay [17] came out at 14; in assay [18] it was 123.
Consider `NC[C@H]1C[C@@H]1c1ccc(O)cc1` (relative stereo), for which the Emax in assay [1], in [3] and in assay [5] was below 12% in each case. Further, the result in assay [2], in assay [4] and in assay [6] was inactive.
Take `NC[C@@H]1C[C@H]1c1ccccc1Br` (relative stereo) [listing 1 of 2 here]: the Emax was determined as 71% in [1], 76% in assay [3] and 86% in assay [5]. Further, the values for the Ratio Ki in [8] and in [13] were 0.18 and 5.3, respectively. Besides, the results for the Ratio EC50 in [17] and in [18] were 3.7 and 73, respectively.
Turning to `c1ccc(CN[C@H]2C[C@@H]2c2ccccc2)cc1` (racemic), the values for the Emax in [1], in [3] and in assay [5] were below 12%, below 12% and -1%, respectively. Moreover, the result in assay [2], in assay [4] and in assay [6] was inactive.
Turning to `NC[C@@H]1C[C@H]1c1ccccc1Br` (relative stereo) [listing 2 of 2 here], the inhibition constant (Ki) in [9] is 0.655 µM; in assay [10], 2.72 µM; in assay [12], above 10 µM; in assay [14] it was 0.022 µM; in assay [15] it was 2.73 µM; in assay [16], 0.124 µM. In addition, the EC50 in assay [11] came to 0.0013 µM; in assay [4], 0.0048 µM; in assay [6] it was 0.094 µM.
Consider `NC[C@H]1C[C@@H]1c1ccc(F)cc1` (relative stereo), for which the results for the Emax in [1], in assay [3] and in [5] were 67%, 93% and 89%, respectively. The Ratio Ki in [8] was found to be 0.37; in [13] it was 11.5. Further, the results for the Ratio EC50 in assay [17] and in assay [18] were 1.9 and 47, respectively.
For `NC[C@H]1C[C@@H]1c1ccc(F)cc1Cl` (relative stereo), the Emax in assay [1] turned out to be 91%; in assay [3] it was 100%; in assay [5], 97%. The Ratio Ki in assay [8] was 0.08; in [13], 1.2. The Ratio EC50 in assay [17] was found to be 7.3; in assay [18], 30.
Consider `C[C@H]1CNCCc2ccc(Cl)cc21` [LORCASERIN], for which the Emax in assay [1] came to 26%; in assay [3] it was 124%. Moreover, the Ki in assay [12] and in assay [15] was above 10 µM in each case.
Regarding `NC[C@H]1C[C@@H]1c1cccc(C#CCCCCO)c1` (relative stereo), the Emax was below 12% in assay [1], 79% in assay [3] and 17% in assay [5]. Besides, the figures for the EC50 in assay [11] and in assay [4] were 0.332 µM and 1.74 µM, respectively. For the same compound, the outcome in assay [6] was inactive. For the same compound, the figures for the Ratio EC50 in [17] and in assay [18] were above 1 and above 30, respectively.

What is called Emax is the greatest response seen or fitted, relative to the assay's reference. For orientation: Ki means the dissociation constant of the complex between target and ligand, obtained from inhibition or displacement. Broadly, the EC50 is the concentration at which the effect is half-maximal.

Source of the values: ChEMBL document CHEMBL1153382 (J Med Chem, 2009).
